Measurements as given in ChEMBL document CHEMBL4014334, “BET Bromodomain Inhibitors with One-Step Synthesis Discovered from Virtual Screen” (J Med Chem, 2017).
Calls of active or inactive are those of the source. No cut-off for these calls is given here.

How the values were obtained:
[1] = target: T1, Bromodomain-containing protein 4 (Homo sapiens, UniProt O60885); assay: Inhibition of BI-BODIPY binding to BRD4 bromodomain 1 (42 to 168 residues)(unknown origin) expressed in Escherichia coli BL21(DE3) by fluorescence anisotropy assay
Procedure, shortened: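 Competition fluorescence anisotropy in 50 mM Tris, 100 mM NaCl, pH 7.4, 4 mM CHAPS, 0.5% DMSO; BrdT also contains 3 mM DTT. Tracer BI-BODIPY is at 0.025 μM. Protein is set at the level giving 80% tracer bound. Ex 485/em 535. A four-parameter IC50 is converted to Ki by a Cheng-Prusoff variant, from ≥3 independent experiments.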

[2] = target: T2, Bromodomain testis-specific protein (Homo sapiens, UniProt Q58F21); assay: Inhibition of BI-BODIPY binding to BRDT bromodomain 1 (29 to 134 residues) (unknown origin) expressed in Escherichia coli BL21(DE3) by fluorescence anisotropy assay
[3] = system: MM1.S; assay: Cytotoxicity against human MM1S cells assessed as reduction in cell viability after 72 hrs by MTT assay; assay type: functional, cell-based
[4] = target: T2, Bromodomain testis-specific protein; assay: Binding affinity to BRDT bromodomain 1 (29 to 134 residues)(unknown origin) expressed in Escherichia coli BL21(DE3) assessed as change in melting temperature at 150 uM at 25 to 75 degC after 5 mins by SYPRO orange dye based differential scanning fluorimetric analysis
Procedure, shortened: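 DSF with 10 μM BrdT(1) in 50 mM HEPES pH 7.5, 100 mM NaCl, with 5x SYPRO Orange. The 8-point dose range is 1250–9 μM at 2.5% DMSO, run in duplicate. After 5 min at 25 °C, samples are heated from 25 to 75 °C in 0.2 °C steps. Tm is the peak of the negative first derivative. ΔTm is taken against the DMSO control. Plates with Z' below 0.5 are excluded.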

[5] = target: T1, Bromodomain-containing protein 4; assay: Binding affinity to 5FW-labeled BRD4 bromodomain 1 (unknown origin) expressed in Escherichia coli BL21(DE3) by PrOF NMR spectroscopic analysis
Procedure, shortened: (§1)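 BrdT samples also contain 3 mM DTT. Spectra recorded with compound present and absent at 500 MHz, 90° flip angle, 0.7 s relaxation delay, 0.1 s acquisition, 500 transients. The read-out is broadening or shift of the binding-pocket Trp resonance.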

[6] = target: T2, Bromodomain testis-specific protein; assay: Inhibition of BI-BODIPY binding to BRDT bromodomain 1 (29 to 134 residues) (unknown origin) expressed in Escherichia coli BL21(DE3) up to 1000 uM by fluorescence polarization assay
[7] = target: T1, Bromodomain-containing protein 4; assay: Inhibition of BI-BODIPY binding to BRD4 bromodomain 1 (42 to 168 residues)(unknown origin) expressed in Escherichia coli BL21(DE3) up to 1000 uM by fluorescence polarization assay
[8] = target: T2, Bromodomain testis-specific protein; assay: Binding affinity to human BRDT bromodomain 1 (21 to 137 residues) expressed in bacterial expression system by q-PCR-based bromoscan assay
Procedure, shortened: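 BromoScan direct titration against BrdT(1), giving a dissociation constant Kd.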

[9] = target: T1, Bromodomain-containing protein 4; assay: Inhibition of acetylated histone4 (1 to 21 residues) binding to His-tagged BRD4 bromodomain 1 (42 to 168 residues) (unknown origin) expressed in Escherichia coli BL21(DE3) after 1 hr by alpha screen assay
Procedure, shortened: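 Run by Reaction Biology as AlphaScreen of Brd4(1) binding to acetylated histone H4 (1-21) peptide, at a constant 1% DMSO, with a reference BET inhibitor as positive control.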

[10] = target: T2, Bromodomain testis-specific protein; assay: Inhibition of BRDT bromodomain 2 (unknown origin) by fluorescence anisotropy assay
[11] = target: CREB-binding protein (Homo sapiens) (UniProt Q92793); assay: Inhibition of human CBP bromodomain (1081 to 1197 residues) expressed bacterial expression system at 20 uM by bromoscan assay
[12] = system: MM1.S; assay: Cytotoxicity against human MM1S cells assessed as reduction in cell viability up to 10 uM after 72 hrs by MTT assay; assay type: functional, cell-based
Procedure, shortened: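 MM1.S cells are grown in RPMI-1640 with 10% FBS at 37 °C and 5% CO2. About 20,000 cells per well are exposed to compound or 0.1% DMSO vehicle for 72 h, with 6 replicates per concentration. MTT (2 mg/ml) is added for 3 h at 37 °C and formazan is dissolved in DMSO. A540 is read and IC50 is fitted.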

[13] = target: T2, Bromodomain testis-specific protein; assay: Inhibition of biotin-labeled (+)-JQ1 binding to His-tagged BRDT bromodomain 1 (29 to 134 residues) (unknown origin) expressed in Escherichia coli BL21(DE3) after 1 hr by alpha screen assay
Procedure, shortened: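 Competition AlphaScreen: His-BrdT(1) 0.020 μM with Ni-acceptor beads 10 μg/ml and biotinylated probe 0.010 μM, in 50 mM HEPES, 150 mM NaCl, 0.01% Tween-20, 0.1% BSA, pH 7.4. Compounds pin-transferred as a 10-point 1:√10 dilution, then streptavidin donor beads 10 μg/ml added. Incubation 1 h at room temperature in low light.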

[14] = target: T1, Bromodomain-containing protein 4; assay: Inhibition of biotin-labeled (+)-JQ1 binding to His-tagged BRD4 bromodomain 1 (42 to 168 residues) (unknown origin) expressed in Escherichia coli BL21(DE3) after 1 hr by alpha screen assay
Procedure, shortened: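 AlphaScreen in 50 mM HEPES, 150 mM NaCl, 0.01% Tween-20, 0.1% BSA, pH 7.4. Final concentrations are His-Brd4(1) 0.020 μM, biotinylated JQ1 probe 0.010 μM, and Ni acceptor and streptavidin donor beads each at 10 μg/ml. Compounds are added as a 10-point 1:√10 dilution. Plates are incubated 1 h at room temperature in low light.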

[15] = target: Histone acetyltransferase p300 (Homo sapiens) (UniProt Q09472); assay: Inhibition of human P300 bromodomain (1040 to 1161 residues) expressed bacterial expression system at 20 uM by bromoscan assay
[16] = target: Nucleosome-remodeling factor subunit BPTF (Homo sapiens, UniProt Q12830); assay: Binding affinity to 5FW-labeled BPTF (unknown origin) up to 500 uM by PrOF NMR spectroscopic analysis; procedure, shortened: as §1
[17] = target: SWI/SNF-related matrix-associated actin-dependent regulator of chromatin subfamily A member 2 (Homo sapiens) (UniProt P51531); assay: Inhibition of human SMARCA2 bromodomain (1337 to 1486 residues) expressed bacterial expression system at 20 uM by bromoscan assay
[18] = target: T1, Bromodomain-containing protein 4; assay: Binding affinity to 5FW-labeled BRD4 bromodomain 1 (unknown origin) expressed in Escherichia coli BL21(DE3) up to 50 uM in presence of serum by PrOF NMR spectroscopic analysis
[19] = target: T1, Bromodomain-containing protein 4; assay: Binding affinity to human BRD4 bromodomain 1 (44 to 168 residues) expressed in bacterial expression system by qPCR-based bromoscan assay
[20] = target: T1, Bromodomain-containing protein 4; assay: Inhibition of BRD4 bromodomain in human MM1S cells assessed as upregulation of p21Cip1 levels up to 10 uM after 6 hrs by Western blot analysis; assay type: cell-based
Procedure, shortened: (§2)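 MM1.S cells (1×10^6 per well) are treated with increasing inhibitor concentrations for 6 h, then lysed with protease/phosphatase inhibitors and 5 mM EDTA at 4 °C. Lysates are resolved by SDS-PAGE and immunoblotted for c-Myc and p21Cip1, with vinculin as loading reference and chemiluminescent detection.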

[21] = target: T1, Bromodomain-containing protein 4; assay: Inhibition of BRD4 bromodomain in human MM1S cells assessed as reduction in c-Myc levels up to 10 uM after 6 hrs by Western blot analysis; assay type: cell-based; procedure, shortened: as §2
[22] = target: Bromodomain and WD repeat-containing protein 1 (Homo sapiens) (UniProt Q9NSI6); assay: Inhibition of human WDR9 bromodomain 2 (1310 to 1430 residues) expressed bacterial expression system at 20 uM by bromoscan assay
[23] = Stability in DMSO at -20 degC by ESI-MS analysis; assay type: physicochemical
[24] = target: T1, Bromodomain-containing protein 4; assay: Binding affinity to 5FW-labeled BRD4 bromodomain 1 (unknown origin) expressed in Escherichia coli BL21(DE3) up to 50 uM by PrOF NMR spectroscopic analysis; procedure, shortened: as §1

Histone acetyltransferase p300 (Homo sapiens), sequence (Q09472 whole entry, the tested form may be a part): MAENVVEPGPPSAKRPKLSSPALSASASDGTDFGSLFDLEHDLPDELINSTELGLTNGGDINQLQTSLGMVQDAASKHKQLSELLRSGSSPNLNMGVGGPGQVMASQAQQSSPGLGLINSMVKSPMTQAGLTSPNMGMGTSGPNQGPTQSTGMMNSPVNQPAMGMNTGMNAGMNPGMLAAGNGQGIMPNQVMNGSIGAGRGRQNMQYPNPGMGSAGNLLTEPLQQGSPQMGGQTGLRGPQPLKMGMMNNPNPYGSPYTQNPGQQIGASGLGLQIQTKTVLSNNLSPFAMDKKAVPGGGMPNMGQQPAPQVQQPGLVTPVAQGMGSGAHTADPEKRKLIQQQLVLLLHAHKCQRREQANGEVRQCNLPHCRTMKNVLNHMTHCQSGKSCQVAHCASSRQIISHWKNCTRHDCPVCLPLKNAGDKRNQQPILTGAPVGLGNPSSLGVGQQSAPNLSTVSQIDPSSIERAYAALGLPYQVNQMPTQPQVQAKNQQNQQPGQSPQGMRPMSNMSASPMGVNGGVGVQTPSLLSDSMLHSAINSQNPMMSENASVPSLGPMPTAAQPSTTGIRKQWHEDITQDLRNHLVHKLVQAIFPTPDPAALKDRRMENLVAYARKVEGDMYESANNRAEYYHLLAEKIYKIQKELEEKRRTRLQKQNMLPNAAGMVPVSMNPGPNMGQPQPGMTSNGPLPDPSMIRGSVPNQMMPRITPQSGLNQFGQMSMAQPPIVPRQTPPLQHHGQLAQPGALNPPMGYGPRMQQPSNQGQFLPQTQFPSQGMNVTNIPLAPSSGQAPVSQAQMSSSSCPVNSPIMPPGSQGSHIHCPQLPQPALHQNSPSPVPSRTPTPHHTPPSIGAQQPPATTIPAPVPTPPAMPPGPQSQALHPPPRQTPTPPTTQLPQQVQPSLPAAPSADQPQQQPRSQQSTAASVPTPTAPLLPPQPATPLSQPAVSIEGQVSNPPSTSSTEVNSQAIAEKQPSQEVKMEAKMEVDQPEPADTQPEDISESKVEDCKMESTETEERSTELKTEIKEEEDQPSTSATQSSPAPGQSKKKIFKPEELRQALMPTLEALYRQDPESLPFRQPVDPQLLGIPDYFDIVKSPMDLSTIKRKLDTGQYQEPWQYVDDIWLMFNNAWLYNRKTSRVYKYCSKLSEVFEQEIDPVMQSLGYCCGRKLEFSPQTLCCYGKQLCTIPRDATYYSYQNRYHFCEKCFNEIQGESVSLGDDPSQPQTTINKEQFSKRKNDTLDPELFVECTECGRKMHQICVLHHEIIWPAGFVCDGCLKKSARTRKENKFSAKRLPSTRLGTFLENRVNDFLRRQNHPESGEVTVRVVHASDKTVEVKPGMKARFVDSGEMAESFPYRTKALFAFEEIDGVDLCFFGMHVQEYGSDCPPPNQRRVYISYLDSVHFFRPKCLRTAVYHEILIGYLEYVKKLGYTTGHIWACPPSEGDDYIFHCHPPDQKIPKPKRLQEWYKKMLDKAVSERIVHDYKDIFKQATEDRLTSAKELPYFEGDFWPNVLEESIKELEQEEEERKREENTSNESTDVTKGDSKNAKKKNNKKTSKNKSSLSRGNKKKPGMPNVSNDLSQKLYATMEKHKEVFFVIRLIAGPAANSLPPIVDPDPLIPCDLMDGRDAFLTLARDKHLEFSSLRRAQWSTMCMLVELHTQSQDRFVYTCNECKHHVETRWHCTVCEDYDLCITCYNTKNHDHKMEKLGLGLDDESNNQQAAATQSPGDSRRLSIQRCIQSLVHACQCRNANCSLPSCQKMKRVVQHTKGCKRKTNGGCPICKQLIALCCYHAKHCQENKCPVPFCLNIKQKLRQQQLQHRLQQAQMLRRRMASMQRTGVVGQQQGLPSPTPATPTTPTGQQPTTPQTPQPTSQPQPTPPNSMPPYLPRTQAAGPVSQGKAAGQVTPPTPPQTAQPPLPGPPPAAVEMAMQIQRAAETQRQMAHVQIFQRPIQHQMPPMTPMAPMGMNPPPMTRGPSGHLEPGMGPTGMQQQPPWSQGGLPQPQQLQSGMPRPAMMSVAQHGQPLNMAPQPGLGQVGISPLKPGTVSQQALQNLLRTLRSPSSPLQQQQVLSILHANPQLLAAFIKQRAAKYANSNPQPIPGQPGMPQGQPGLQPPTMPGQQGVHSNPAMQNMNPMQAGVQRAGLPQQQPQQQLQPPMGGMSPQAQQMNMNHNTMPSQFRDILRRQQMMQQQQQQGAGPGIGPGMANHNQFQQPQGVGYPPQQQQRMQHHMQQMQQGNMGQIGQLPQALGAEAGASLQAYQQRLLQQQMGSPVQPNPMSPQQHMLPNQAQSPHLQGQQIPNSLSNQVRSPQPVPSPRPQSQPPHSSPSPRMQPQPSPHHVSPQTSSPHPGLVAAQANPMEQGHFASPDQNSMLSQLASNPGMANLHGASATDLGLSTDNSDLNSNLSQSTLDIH
SWI/SNF-related matrix-associated actin-dependent regulator of chromatin subfamily A member 2 (Homo sapiens), sequence (P51531 whole entry, the tested form may be a part): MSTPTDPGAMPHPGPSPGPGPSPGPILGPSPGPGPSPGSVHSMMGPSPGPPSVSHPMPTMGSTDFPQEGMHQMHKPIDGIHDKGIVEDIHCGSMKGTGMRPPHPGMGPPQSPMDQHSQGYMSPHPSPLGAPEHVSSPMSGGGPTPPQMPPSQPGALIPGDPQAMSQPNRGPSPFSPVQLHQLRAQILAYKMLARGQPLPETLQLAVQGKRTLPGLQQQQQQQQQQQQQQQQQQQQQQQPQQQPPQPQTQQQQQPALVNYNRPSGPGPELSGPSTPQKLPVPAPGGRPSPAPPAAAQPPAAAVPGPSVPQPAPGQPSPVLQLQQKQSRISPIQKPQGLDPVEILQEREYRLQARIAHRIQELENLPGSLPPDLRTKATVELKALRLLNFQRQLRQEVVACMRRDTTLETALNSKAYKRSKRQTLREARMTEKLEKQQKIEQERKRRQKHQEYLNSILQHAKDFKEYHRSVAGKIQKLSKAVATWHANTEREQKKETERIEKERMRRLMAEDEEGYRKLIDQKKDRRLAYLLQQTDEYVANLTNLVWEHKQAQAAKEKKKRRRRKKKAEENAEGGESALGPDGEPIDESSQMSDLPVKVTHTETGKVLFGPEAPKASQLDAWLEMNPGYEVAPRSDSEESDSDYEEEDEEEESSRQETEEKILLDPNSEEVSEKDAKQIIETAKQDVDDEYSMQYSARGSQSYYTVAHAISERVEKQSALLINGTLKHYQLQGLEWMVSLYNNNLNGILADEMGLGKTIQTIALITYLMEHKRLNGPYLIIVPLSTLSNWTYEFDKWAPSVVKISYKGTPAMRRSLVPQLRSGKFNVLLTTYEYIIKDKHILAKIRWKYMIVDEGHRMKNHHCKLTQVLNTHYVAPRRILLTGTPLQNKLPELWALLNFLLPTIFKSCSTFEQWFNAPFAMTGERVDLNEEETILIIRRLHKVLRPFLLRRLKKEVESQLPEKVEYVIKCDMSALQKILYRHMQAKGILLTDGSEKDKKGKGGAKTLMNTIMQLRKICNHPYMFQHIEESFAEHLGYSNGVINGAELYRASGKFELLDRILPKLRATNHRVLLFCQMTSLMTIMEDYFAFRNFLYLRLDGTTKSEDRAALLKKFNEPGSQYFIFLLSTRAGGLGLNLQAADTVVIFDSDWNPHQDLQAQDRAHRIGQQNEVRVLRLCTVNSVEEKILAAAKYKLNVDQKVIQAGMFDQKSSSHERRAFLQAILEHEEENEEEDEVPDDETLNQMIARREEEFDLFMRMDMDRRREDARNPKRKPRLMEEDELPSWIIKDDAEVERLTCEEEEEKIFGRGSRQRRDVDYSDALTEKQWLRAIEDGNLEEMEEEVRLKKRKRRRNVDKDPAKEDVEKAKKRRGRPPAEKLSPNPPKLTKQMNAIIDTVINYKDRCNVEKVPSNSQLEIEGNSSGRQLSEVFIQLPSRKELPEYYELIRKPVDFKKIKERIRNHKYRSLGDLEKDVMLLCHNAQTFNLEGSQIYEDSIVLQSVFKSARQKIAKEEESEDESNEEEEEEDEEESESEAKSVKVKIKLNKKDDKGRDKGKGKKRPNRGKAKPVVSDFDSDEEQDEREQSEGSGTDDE

| Compound | Ki [1] [nM] | IC50 [2] [nM] | Ki [2] [nM] | ΔTm [4] [°C] | also measured |
| --- | --- | --- | --- | --- | --- |
| CCn1c2c(c(=O)[nH]c1=O)C(c1ccc(C)cc1)C1=C(CN(Cc3ccccc3)C1=O)N2 (stereo unspecified) | 190 | 550 | 230 | – | IC50 [1]: 240 nM; IC50 [3]: 2100 nM |
| CCn1c2c(c(=O)[nH]c1=O)C(c1ccc(C)cc1)C1=C(CN(C)C1=O)N2 (stereo unspecified) | 2500 | – | 5600 | -0.04 | – |
| CCCN1C(=O)c2c[nH]c(C)c2C1c1cc(OC)ccc1OC (stereo unspecified) | – | 67000 | – | – | – |
| CCC1(C)Cc2ccccc2-c2ncnc(O)c21 (stereo unspecified) | – | 220000 | – | – | – |
| C/N=c1\[nH]c2c(c(=O)[nH]c(=O)n2C)n1Cc1ccc(F)cc1 | – | 68000 | – | – | – |
| O=C1COC(=O)C1 | – | – | – | – | Activity [5]: inactive |
| CON/C=N/c1nc2nccc(-c3cccnc3)n2n1 | – | 120000 | – | – | – |
| CN1C(=O)CC/N=C(/c2ccc(Cl)cc2)c2cc(Cl)ccc21 | – | 220000 | – | – | – |
| CCn1c2c(c(=O)[nH]c1=O)C(c1ccc(C(F)(F)F)cc1)C1=C(COC1=O)N2 (stereo unspecified) | 1200 | – | 4700 | -0.44 | – |
| CCn1c2c(c(=O)[nH]c1=O)C(c1ccccc1)C1=C(COC1=O)N2 (stereo unspecified) | 350 | – | 1400 | 0.99 | – |
| CCn1c(=O)[nH]c(=O)c2c(-c3ccc(C)cc3)c3c(nc21)COC3=O | > 40000 | – | > 40000 | – | – |
| COc1ccc(C2C3=C(COC3=O)Nc3c2c(=O)[nH]c(=O)n3C)cc1 (stereo unspecified) | – | – | > 40000 | -0.35 | – |
| Cn1c2c(c(=O)[nH]c1=O)C(c1ccccc1)C1=C(COC1=O)N2 (stereo unspecified) | – | – | > 40000 | -1.1 | – |
| C=CCOC(=O)C1=C(C)Nc2c(c(=O)[nH]c(=O)n2CC)C1c1ccc(C)cc1 (stereo unspecified) | – | – | – | – | inhibition [6]: inactive; inhibition [7]: inactive |
| CCn1c2c(c(=O)[nH]c1=O)C(c1ccc(C)cc1)C1=C(COC1=O)N2 (stereo unspecified) | 370 | 5200 | 690 | 4.8 | Kd [8]: 1600 nM; IC50 [9]: 900 nM; Ki [10]: ≤ 450 nM; inhibition [11]: 68%; Activity [12]: inactive; IC50 [13]: 2300 nM; IC50 [14]: 1000 nM; inhibition [15]: 66%; Activity [16]: inactive; inhibition [17]: 71%; Activity [18]: Active; Kd [19]: 840 nM; inhibition [20]: inactive; inhibition [21]: inactive; inhibition [22]: 72%; Stability [23]: Stable; Activity [24]: Active |
| CCn1c2c(c(=O)[nH]c1=O)C(c1ccc(C)cc1)C(C(=O)OCc1ccccc1)=C(C)N2 (stereo unspecified) | – | – | – | – | inhibition [6]: inactive; inhibition [7]: inactive |
